Laboratory results from ChEMBL document CHEMBL1124415, “Acrylamide derivatives as antiallergic agents. 2. Synthesis and structure-activity relationships of N-[4-[4-(diphenylmethyl)-1-piperazinyl]butyl]-3-(3-pyridyl)acryl amides” (J Med Chem, 1989).

organism: Cavia porcellus; test: Anti-histaminic activity was measured in guinea pig trachea; assay type: functional; settings: not given
Summary of the method: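 Zig-zag guinea pig tracheal strips; histamine dose-response curves obtained before and 60 min after adding test compound.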

In order of falling IC50:
1. Cc1ccc(/C=C/C(=O)NCCCCN2CCN(C(c3ccccc3)c3ccccc3)CC2)cn1 [TAGORIZINE]  0.12 µM
2. CN1CCC(=C2c3ccccc3CC(=O)c3sccc32)CC1 [KETOTIFEN]  0.0016 µM

tested on: Rattus norvegicus; test: Antiallergic activity by passive cutaneous anaphylaxis assay upon peroral administration of 20 mg/kg in rat; assay type: functional; settings: route oral

`CN1CCC(=C2c3ccccc3CC(=O)c3sccc32)CC1` [KETOTIFEN] showed an ED50 of 16.3 mg/kg.

Work on `Cc1ccc(/C=C/C=C/C(=O)NCCCN2CCN(C(c3ccccc3)c3ccccc3)CC2)cn1` yielded an inhibition in vivo at 20 mg/kg of 35.8%.

organism: Homo sapiens; test: Inhibitory activity against histamine release in human basophil; assay type: functional; settings: not given
Summary of the method: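 Basophils from nonallergic human volunteers, washed in Tris-A buffer pH 7.4 (first wash with 4 mM EDTA), resuspended at 5-10 × 10^6 leukocytes/mL in Tris-ACM pH 7.6; preincubated with compound 15 min at 37 °C, then 45 min with anti-human IgE.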

First: CN1CCC(=C2c3ccccc3CC(=O)c3sccc32)CC1 [KETOTIFEN]
Second: Cc1ccc(/C=C/C(=O)NCCCCN2CCN(C(c3ccccc3)c3ccccc3)CC2)cn1 [TAGORIZINE]
The IC50 of the first is higher: > 100 µM for the first, 34 µM for the second. The second is the more potent here.

tested on: Rattus norvegicus; test: Antiallergic activity determined by passive cutaneous anaphylaxis assay upon peroral administration of 20 mg/kg in rat; assay type: functional; settings: route oral

Going from `O=C(/C=C/c1cccnc1Cl)NCCCCN1CCN(C(c2ccccc2)c2ccccc2)CC1` to `Cc1ncccc1/C=C/C(=O)NCCCCN1CCN(C(c2ccccc2)c2ccccc2)CC1`, the inhibition in vivo at 20 mg/kg rises from < 39.3% to 68.8%.

First: O=C(/C=C/c1cccnc1)NCCCCN1CCC(=C(c2ccccc2)c2ccccc2)CC1
Second: Cc1ccc(/C=C/C(=O)NCCCCN2CCC(=C(c3ccccc3)c3ccccc3)CC2)cn1
The inhibition in vivo at 20 mg/kg of the first is lower: 85.9% for the first, 99.5% for the second.

Going from `CC/C(=C\c1cccnc1)C(=O)NCCCCN1CCN(C(c2ccccc2)c2ccccc2)CC1` to `CCC/C(=C\c1cccnc1)C(=O)NCCCCN1CCN(C(c2ccccc2)c2ccccc2)CC1`, the inhibition in vivo at 20 mg/kg falls from 67.8% to 44.2%.

Compared with `O=C(/C=C/c1cccnc1)NCCCCN1CCN(C(c2ccccc2)c2ccc(Cl)cc2)CC1` (stereo not drawn), `O=C(/C=C/c1cccnc1)NCCCCN1CCN(C(c2ccccc2)c2ccc(F)cc2)CC1` (stereo not drawn) is higher in inhibition in vivo at 20 mg/kg: 19.9% for the first, 53.8% for the second.

First: CCCc1ccc(/C=C/C(=O)NCCCCN2CCN(C(c3ccccc3)c3ccccc3)CC2)cn1
Second: CCCCc1ccc(/C=C/C(=O)NCCCCN2CCN(C(c3ccccc3)c3ccccc3)CC2)cn1
The inhibition in vivo at 20 mg/kg of the first is higher: 44.4% for the first, 22.2% for the second.

Going from `O=C(/C=C/c1cncc(Br)c1)NCCCCN1CCN(C(c2ccccc2)c2ccccc2)CC1` to `O=C(/C=C/c1cncc(O)c1)NCCCCN1CCN(C(c2ccccc2)c2ccccc2)CC1`, the inhibition in vivo at 20 mg/kg falls from 47.5% to 28.8%.

Compared with `O=C(/C=C/c1cccnc1)NCCCCN1CCC(C(O)(c2ccccc2)c2ccccc2)CC1`, `O=C(/C=C/c1cccnc1)NCCCCN1CCC(OC(c2ccccc2)c2ccccc2)CC1` is higher in inhibition in vivo at 20 mg/kg: 35.1% for the first, 42.2% for the second.

Compared with `COc1cncc(/C=C/C(=O)NCCCCN2CCN(C(c3ccccc3)c3ccccc3)CC2)c1`, `O=C(/C=C/c1cncc(F)c1)NCCCCN1CCN(C(c2ccccc2)c2ccccc2)CC1` is higher in inhibition in vivo at 20 mg/kg: 7.6% for the first, 65% for the second.

Compared with `Cc1ncc(/C=C/C(=O)NCCCCN2CCN(C(c3ccccc3)c3ccccc3)CC2)c(CO)c1O`, `Cc1ncc(/C=C/C=C/C(=O)NCCCCN2CCN(C(c3ccccc3)c3ccccc3)CC2)c(CO)c1O` is lower in inhibition in vivo at 20 mg/kg: 53.7% for the first, 16.4% for the second.

Going from `COc1ccc(C(c2ccccc2)N2CCN(CCCCNC(=O)/C=C/c3cccnc3)CC2)cc1` (stereo not drawn) to `Cc1ccc(C(c2ccccc2)N2CCN(CCCCNC(=O)/C=C/c3cccnc3)CC2)cc1` (stereo not drawn), the inhibition in vivo at 20 mg/kg rises from 40.9% to 82.9%.

Going from `O=C(/C=C/c1ccc(Oc2ccccc2)nc1)NCCCCN1CCN(C(c2ccccc2)c2ccccc2)CC1` to `O=C(/C=C/c1ccc(-c2ccccc2)nc1)NCCCCN1CCN(C(c2ccccc2)c2ccccc2)CC1`, the inhibition in vivo at 20 mg/kg falls from 45.6% to 3.2%.

Compared with `Cc1ccc(CCC(=O)NCCCCN2CCN(C(c3ccccc3)c3ccccc3)CC2)cn1`, `O=C(CCc1cccnc1)NCCCCN1CCN(C(c2ccccc2)c2ccccc2)CC1` is higher in inhibition in vivo at 20 mg/kg: 24.9% for the first, 28.1% for the second.

Going from `C/C(=C\C(=O)NCCCCN1CCN(C(c2ccccc2)c2ccccc2)CC1)c1cccnc1` to `C/C(=C\c1cccnc1)C(=O)NCCCCN1CCN(C(c2ccccc2)c2ccccc2)CC1`, the inhibition in vivo at 20 mg/kg rises from 52.2% to 78.9%.

Compared with `Cc1ncc(/C=C/C=C/C(=O)NCCCN2CCN(C(c3ccccc3)c3ccccc3)CC2)c(CO)c1O`, `Cc1ccc(/C=C/C=C/C(=O)NCCCCN2CCN(C(c3ccccc3)c3ccccc3)CC2)cn1` is higher in inhibition in vivo at 20 mg/kg: 9.8% for the first, 68.8% for the second.

Compared with `CNc1ncccc1/C=C/C(=O)NCCCCN1CCN(C(c2ccccc2)c2ccccc2)CC1`, `Cc1ccc(/C=C/C(=O)NCCCCN2CCN(C(c3ccccc3)c3ccccc3)CC2)cn1` [TAGORIZINE] is higher in inhibition in vivo at 20 mg/kg: 45.2% for the first, 81.9% for the second.

Compared with `Cc1ccc(C(c2ccccc2)N2CCN(CCCCNC(=O)/C=C/c3ccc(C)nc3)CC2)cc1` (stereo not drawn), `Cc1ccc(C(c2ccc(C)cc2)N2CCN(CCCCNC(=O)/C=C/c3cccnc3)CC2)cc1` is lower in inhibition in vivo at 20 mg/kg: 73.9% for the first, 20.2% for the second.

Going from `COc1ccc(/C=C/C(=O)NCCCCN2CCN(C(c3ccccc3)c3ccccc3)CC2)cn1` to `CCOc1ccc(/C=C/C(=O)NCCCCN2CCN(C(c3ccccc3)c3ccccc3)CC2)cn1`, the inhibition in vivo at 20 mg/kg falls from 41% to 33.9%.

Going from `O=C(/C=C/c1ccc(Cl)nc1)NCCCCN1CCN(C(c2ccccc2)c2ccccc2)CC1` to `CC(C)c1ccc(/C=C/C(=O)NCCCCN2CCN(C(c3ccccc3)c3ccccc3)CC2)cn1`, the inhibition in vivo at 20 mg/kg falls from 49.3% to 38.9%.

Going from `CCCOc1ccc(/C=C/C(=O)NCCCCN2CCN(C(c3ccccc3)c3ccccc3)CC2)cn1` to `CCCCCOc1ccc(/C=C/C(=O)NCCCCN2CCN(C(c3ccccc3)c3ccccc3)CC2)cn1`, the inhibition in vivo at 20 mg/kg rises from 7.5% to 14.9%.

First: O=C(NCCCCN1CCN(C(c2ccccc2)c2ccccc2)CC1)/C(=C/c1cccnc1)c1ccccc1
Second: O=C(/C=C/c1cccnc1)NCCCCN1CCN(C(c2ccccc2)c2ccccc2)CC1
The inhibition in vivo at 20 mg/kg of the first is lower: 58% for the first, 62.3% for the second.

Going from `C/C(=C\c1ccc(C)nc1)C(=O)NCCCCN1CCN(C(c2ccccc2)c2ccccc2)CC1` to `CCSc1ccc(/C=C/C(=O)NCCCCN2CCN(C(c3ccccc3)c3ccccc3)CC2)cn1`, the inhibition in vivo at 20 mg/kg falls from 58.2% to 18.6%.

First: O=C(/C=C/C=C/c1cccnc1)NCCCN1CCN(C(c2ccccc2)c2ccccc2)CC1
Second: O=C(/C=C/C=C/c1cccnc1)NCCCCN1CCN(C(c2ccccc2)c2ccccc2)CC1
The inhibition in vivo at 20 mg/kg of the first is lower: 40.4% for the first, 66.4% for the second.

First: Cc1cccc(C(c2ccccc2)N2CCN(CCCCNC(=O)/C=C/c3cccnc3)CC2)c1 (stereo not drawn)
Second: Cc1ccc(C(c2ccccc2)N2CCN(CCCCNC(=O)/C=C/c3cccnc3)CC2)cc1C (stereo not drawn)
The inhibition in vivo at 20 mg/kg of the first is higher: 19% for the first, 5.4% for the second.

First: O=C(/C=C/c1cncc(Cl)c1)NCCCCN1CCN(C(c2ccccc2)c2ccccc2)CC1
Second: Cc1cc(/C=C/C(=O)NCCCCN2CCN(C(c3ccccc3)c3ccccc3)CC2)cnc1C
The inhibition in vivo at 20 mg/kg of the first is higher: 66.4% for the first, 40.5% for the second.

Compared with `Cc1ccc(/C=C/C(=O)NCCCCN2CCN(C(c3ccccc3)c3ccccc3)CC2)c(C)n1`, `Cc1ncc(/C=C/C(=O)NCCCCN2CCN(C(c3ccccc3)c3ccccc3)CC2)c2c1OC(C)(C)OC2` is lower in inhibition in vivo at 20 mg/kg: 66.8% for the first, 17% for the second.

`O=C(/C=C/c1cccnc1)NCCCCN1CCN(C(c2ccc(Cl)cc2)c2ccc(Cl)cc2)CC1` showed an inhibition in vivo at 20 mg/kg of 5.4%.

organism: Rattus norvegicus; test: ED50 value was measured in rat passive cutaneous anaphylaxis (PCA) by linear regression analysis; assay type: functional; settings: not given

Compound `Cc1ccc(/C=C/C(=O)NCCCCN2CCN(C(c3ccccc3)c3ccccc3)CC2)cn1` [TAGORIZINE] has an ED50 of 3.3 mg/kg.
